Data reported in ChEMBL document CHEMBL1123476, “Synthesis of congeners and prodrugs of the benzene maleimide photoadduct mitindomide as potential antitumor agents. 2” (J Med Chem, 1986).
Values joined by “and” are separate entries in the source; they are usually repeats but may differ in a detail not shown here. Equal entries are not always repeated.

Columns and labels:
P388 [1] = test: (§1) Antitumor activity in P-388 lymphocytic leukemia system at 100 mg/kg dose levels per injection.; assay type: functional, Mus musculus
In short: (§2)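 P-388 leukemia in animals, Q01D×09 schedule: dose given daily for 9 days, in mg/kg per injection. Read-outs are survivors on day 4 (live/total animals), body-weight difference test minus control (g), and % T/C (median lifetime of treated ÷ median lifetime of controls × 100). Some compounds were tested in independent runs at different times.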

P388 [2] = test: (§3) Antitumor activity in P-388 lymphocytic leukemia system at 50 mg/kg dose levels per injection.; assay type: functional, Mus musculus; in short: as §2
P388 [3] = test: as §3; assay type: functional, Mus musculus; remark: listed apart in the source
In short: (§4)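 P-388 leukemia in vivo, dosed Q01D×09 (one injection daily for 9 days, mg/kg per injection). Activity is %T/C, the median lifetime of treated animals divided by that of controls, ×100. Live animals on day 4 were counted against the total (survivors day 4). Repeat tests were done independently at different times.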

P388 [4] = test: Compound was tested for antitumor activity in P-388 lymphocytic leukemia system at 200 mg/kg dose levels per injection.; assay type: functional, organism-based; parameters: dose 200 mg/kg; settings: Mus musculus; in short: as §4
P388 [5] = test: Compound was tested for antitumor activity in P-388 lymphocytic leukemia system at 100 mg/kg dose levels per injection; Toxic; assay type: functional, organism-based; parameters: dose 100 mg/kg; settings: Mus musculus; in short: as §4
P388 [6] = test: Antitumor activity in P-388 lymphocytic leukemia system and the difference in body weight was calculated at 200 mg/kg dose levels per injection.; assay type: functional, Mus musculus; settings: 200 mg/kg
P388 [7] = test: Antitumor activity in P-388 lymphocytic leukemia system at 25 mg/kg dose levels per injection; assay type: functional, Mus musculus; in short: as §4
P388 [8] = test: as §1; assay type: functional, Mus musculus; in short: as §4; remark: listed apart in the source
P388 [9] = test: Compound was tested for antitumor activity in P-388 lymphocytic leukemia system at 100 mg/kg dose levels per injection; 5/6; assay type: functional, Mus musculus; in short: as §2
P388 [10] = test: Compound was tested for antitumor activity in P-388 lymphocytic leukemia system at 200 mg/kg dose levels per injection; 4/6; assay type: functional, Mus musculus; in short: as §2
P388 [11] = test: Compound was tested for antitumor activity in P-388 lymphocytic leukemia system at 200 mg/kg dose levels per injection; 2/6; assay type: functional, Mus musculus; in short: as §2
P388 [12] = test: Antitumor activity in P-388 lymphocytic leukemia system and the difference in body weight calculated at 100 mg/kg dose levels per injection.; assay type: functional, Mus musculus; settings: 100 mg/kg
P388 [13] = test: Antitumor activity in P-388 lymphocytic leukemia system at 25 mg/kg dose levels per injection.; assay type: functional, Mus musculus; in short: as §2
P388 [14] = test: Compound was tested for antitumor activity in P-388 lymphocytic leukemia system at 200 mg/kg dose levels per injection; 5/5; assay type: functional, Mus musculus; in short: as §2
P388 [15] = test: Compound was tested for antitumor activity in P-388 lymphocytic leukemia system and the difference in body weight was calculated at 400 mg/kg dose levels per injection; assay type: functional, Mus musculus
P388 [16] = test: Compound was tested for antitumor activity in P-388 lymphocytic leukemia system at 400 mg/kg dose levels per injection; 5/5; assay type: functional, Mus musculus; in short: as §2
[17] = Solubility was determined; INS= less than 0.1; assay type: physicochemical
P388 [18] = test: (§5) Antitumor activity in P-388 lymphocytic leukemia system at 200 mg/kg dose levels per injection.; assay type: functional, Mus musculus; settings: 200 mg/kg; in short: as §4
P388 [19] = test: Compound was tested for antitumor activity in P-388 lymphocytic leukemia system at 100 mg/kg dose levels per injection; 5/5; assay type: functional, Mus musculus; in short: as §2
P388 [20] = test: Compound was tested for antitumor activity in P-388 lymphocytic leukemia system. at 400 mg/kg dose levels per injection; assay type: functional, Mus musculus; in short: as §4
P388 [21] = test: Compound was tested for antitumor activity in P-388 lymphocytic leukemia system at 50 mg/kg dose levels per injection; 5/5; assay type: functional, Mus musculus; in short: as §2
P388 [22] = test: as §5; assay type: functional, Mus musculus; in short: as §2
P388 [23] = test: Compound was tested for antitumor activity in P-388 lymphocytic leukemia system at 25 mg/kg dose levels per injection; assay type: functional, Mus musculus; in short: as §4
P388 [24] = test: Antitumor activity in P-388 lymphocytic leukemia system and the difference in body weight was calculated at 50 mg/kg dose levels per injection.; assay type: functional, Mus musculus; settings: 50 mg/kg
P388 [25] = test: Compound was tested for antitumor activity in P-388 lymphocytic leukemia system 25 mg/kg dose levels per injection; assay type: functional, Mus musculus; in short: as §4
P388 [26] = test: Compound was tested for antitumor activity in P-388 lymphocytic leukemia system. at 400 mg/kg dose levels per injection; Toxic; assay type: functional, organism-based; parameters: dose 400 mg/kg; settings: Mus musculus; in short: as §4
P388 [27] = test: Compound was tested for antitumor activity in P-388 lymphocytic leukemia system. The difference in body weight was calculated at 25 mg/kg dose levels per injection; assay type: functional, Mus musculus
P388 [28] = test: Compound was tested for antitumor activity in P-388 lymphocytic leukemia system at 400 mg/kg dose levels per injection; 6/6; assay type: functional, Mus musculus; in short: as §2
P388 [29] = test: Compound was tested for antitumor activity in P-388 lymphocytic leukemia system at 25 mg/kg dose levels per injection; 6/6; assay type: functional, Mus musculus; in short: as §2
P388 [30] = test: Compound was tested for antitumor activity in P-388 lymphocytic leukemia system. at 200 mg/kg dose levels per injection; assay type: functional, Mus musculus; in short: as §4
P388 [31] = test: Compound was tested for antitumor activity in P-388 lymphocytic leukemia system at 200 mg/kg dose levels per injection; assay type: functional, Mus musculus; in short: as §4
P388 [32] = test: Compound was tested for antitumor activity in P-388 lymphocytic leukemia system at 12.5 mg/kg dose levels per injection; 6/6; assay type: functional, Mus musculus; in short: as §2
P388 [33] = test: Compound was tested for antitumor activity in P-388 lymphocytic leukemia system at 200 mg/kg dose levels per injection; 3/6; assay type: functional, Mus musculus; in short: as §2
P388 [34] = test: Compound was tested for antitumor activity in P-388 lymphocytic leukemia system The difference in body weight was calculated at 12.5 mg/kg dose levels per injection; assay type: functional, Mus musculus
P388 [35] = test: Compound was tested for antitumor activity in P-388 lymphocytic leukemia system at 12.5 mg/kg dose levels per injection; assay type: functional, Mus musculus; in short: as §4
P388 [36] = test: Compound was tested for antitumor activity in P-388 lymphocytic leukemia system at 200 mg/kg dose levels per injection; 5/6; assay type: functional, Mus musculus; in short: as §2

Compound	Survivors at day 4 (P388 [1])	Survivors at day 4 (P388 [2])	T/C (P388 [3]; 50 mg/kg)	T/C (P388 [4])	Weight difference (P388 [6])	T/C (P388 [7]; 25 mg/kg)	T/C (P388 [8])	Survivors at day 4 (P388 [9])	Weight difference (P388 [12])	Survivors at day 4 (P388 [13])	Weight difference (P388 [15])	Solubility [17]	T/C (P388 [18])	T/C (P388 [8]; 100 mg/kg)	Survivors at day 4 (P388 [22])	T/C (P388 [23])	Weight difference (P388 [24])	Survivors at day 4 (P388 [29])	Weight difference (P388 [8])	further results
O=C(O)CCC(=O)OCN1C(=O)C2C3C=CC(C2C1=O)C1C2C(=O)N(COC(=O)CCC(=O)O)C(=O)C2C31 (configuration not stated)	6	6	115% and 116%	Toxic	-6.7 g and -6.9 g	103% and 107%	165%	5	-4.4 g and -3.1 g	6										T/C (P388 [5]): Toxic; Survivors at day 4 (P388 [10]): 4; Survivors at day 4 (P388 [11]): 2
CC(=O)OCN1C(=O)C2C3C=CC(C2C1=O)C1C2C(=O)N(COC(C)=O)C(=O)C2C31 (configuration not stated)	6	6	140% and 115%							6	-2.2 g	Insoluble	180% and 133%	118% and 155%	6	117%	-0.4 g and -0.7 g			Survivors at day 4 (P388 [14]): 5; Survivors at day 4 (P388 [16]): 5; Survivors at day 4 (P388 [19]): 5; T/C (P388 [20]): 208%; Survivors at day 4 (P388 [21]): 5; Weight difference (P388 [25]): -0.1 g
O=C1C2C3C=CC(C2C(=O)N1CN1CCSCC1)C1C2C(=O)N(CN4CCSCC4)C(=O)C2C31 (configuration not stated)	6	6	166% and 121%		-5.1 g and -5.2 g				-2.9 g and -2.1 g	6	-5.7 g	Insoluble	166% and 194%	148% and 165%	6	99%	-1.4 g and -2.1 g			T/C (P388 [26]): Toxic; Weight difference (P388 [27]): -1.3 g; Survivors at day 4 (P388 [28]): 6
CC12C=CC(C)(C3C(=O)NC(=O)C31)C1C3C(=O)NC(=O)C3C12 (configuration not stated)	6	6					109%					Insoluble			6			6	-4.8 g	T/C (P388 [3]): 108%; Weight difference (P388 [3]): -3.7 g; T/C (P388 [7]): 103%; T/C (P388 [30]): 97%; Weight difference (P388 [31]): -6.1 g; Weight difference (P388 [23]): -1.5 g
O=C1NC(=O)C2C3C=CC(C12)C1C2C(=O)NC(=O)C2C31 (configuration not stated)	6	6	172% and 168%	Toxic		149% and 142%	94%	5				Insoluble		177%				6	-3.4 g	Weight difference (P388 [3]; 50 mg/kg): -2.2 g and -2 g; Survivors at day 4 (P388 [32]): 6; Survivors at day 4 (P388 [33]): 3; Weight difference (P388 [34]): 0.2 g; Weight difference (P388 [31]; 200 mg/kg): -7.3 g and -3.1 g; T/C (P388 [35]): 119%; Survivors at day 4 (P388 [36]): 5
